This is a sample that favours compounds with a hit; in the whole collection about 1.5% have one here.
Dynein cargo inh = blocks dynein driven cargo transport along microtubules; z-score, hits read low; 3617.4 mouse cells, GR-EGFP nuclear translocation imaging; test concentration mostly 20 µM; stimulated with dexamethasone, 1 µM; active compounds read low; actives 0.47% (n = 220,000);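 active = plate z-score of nuclear minus cytoplasmic receptor signal below a set negative limit, without overly bright fluorescence or cell loss, cut at about -3.5 in these data, passing the limit was not always enough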;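 also: z-score of nuclear minus cytoplasmic ring GR-EGFP intensity difference per well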
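Buffer or medium: tet-free medium with charcoal-stripped serum / Also added: dexamethasone agonist, 1.0 µM final, for 30 min / Timing: induction 48 h, compound 1 h, agonist 30 min / Measured by: high-content fluorescence imaging after fixation / Read-out: nuclear-to-cytoplasmic GR-EGFP distribution per well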
S1P4 antagonist = human S1P4 receptor antagonism; O95977; S1P4-expressing cells, antagonist mode, reporter read-out; inhibition, % at 4.98 µM; actives 0.26% (n = 220,000); AID 1510; in the data active = inhibition above about 29%;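 also: 0% = wells stimulated with agonist and 100% = vehicle wells without agonist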
Target sequence (O95977 whole entry, looked up): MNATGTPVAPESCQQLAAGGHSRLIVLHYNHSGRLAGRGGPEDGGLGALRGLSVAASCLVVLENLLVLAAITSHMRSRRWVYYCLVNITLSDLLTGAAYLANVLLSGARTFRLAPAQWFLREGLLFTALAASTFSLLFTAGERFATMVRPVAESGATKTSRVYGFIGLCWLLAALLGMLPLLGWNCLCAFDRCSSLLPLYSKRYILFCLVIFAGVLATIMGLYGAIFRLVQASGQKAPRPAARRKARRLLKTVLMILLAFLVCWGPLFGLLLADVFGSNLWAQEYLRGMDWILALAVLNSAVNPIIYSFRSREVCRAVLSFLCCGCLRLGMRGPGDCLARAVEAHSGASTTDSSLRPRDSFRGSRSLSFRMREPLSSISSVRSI
TNF death inh = TNF-alpha cell death inhibition in Jurkat FADD-/- cells | Jurkat FADD-/- TNF necroptosis rescue, ATP luminescence, 24 h; 0 = TNF only, 100 = no-TNF cells | activation (protection from cell death), % at 10 µM | actives 0.068% (n = 220,000);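 active = activation, meaning protection from cell death, of at least 50% relative to plate controls; inactive = activation below 50%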;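 also: necroptosis triggered by 40 ng/mL TNF-alpha added together with compound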
L929 necroptosis = L929 zVAD cell death inhibition; L929 zVAD necroptosis rescue, ATP luminescence, 24 h; with zVAD 60 µM; viability rescue, % at 10 µM; actives 0.38% (n = 220,000);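 active = activation, scaled between plate controls, above about 75%, limit read from the data; inactive = activation under that limit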;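 also: 0% = zVAD with DMSO and 100% = DMSO alone without zVAD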
S1P4 agonist = human S1P4 receptor agonism. S1P4-expressing cell line, agonist reporter assay. actives 0.35% (n = 220,000). O95977. AID 1509. activation, % at 4.98 µM; in the data active = activation above about 11%;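 also: 0% = DMSO vehicle and 100% = reference agonist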
TbHK1 inh = T. brucei hexokinase 1 inhibition; recombinant TbHK1, G6PDH-coupled NADH A340; inhibition, % at 10 µM; actives 0.11% (n = 220,000);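 active = inhibition of 50% or more in the single-dose primary screen; inactive = inhibition below 50%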
zVAD death conf = confirmed blocker of zVAD induced death in L929 cells. AID 463117. actives 16% (n = 760). activation (protection from necroptosis), % at 10 µM. shares compounds with L929 necroptosis. L929 zVAD-induced necroptosis rescue, ATP luminescence, 24 h;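 active = mean protection from necroptosis of at least 50% over duplicate tests; inactive = mean protection below 50%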;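 also: 0% = cells with zVAD alone and 100% = vehicle cells without zVAD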
Starred values were filed as active, the others as inactive; nt = no result given.

SMILES	Dynein cargo inh	S1P4 antagonist	TNF death inh	L929 necroptosis	S1P4 agonist	TbHK1 inh	zVAD death conf
CCOC(=O)Cc1csc(NS(=O)(=O)c2ccc(Cl)cc2)n1	0.68	-14	1	-1	-1	39	nt
COC(=O)N/N=C/c1ccccc1OCc1ccccc1	2.8	-20	1	0	-1	5	nt
O=C(Nc1ccc(OCC(=O)N2CCOCC2)cc1)Nc1cccc(Cl)c1	-0.16	-5	2	71	0	3	nt
O=C(Nc1ccc(NC(=S)NC(=O)c2cccs2)cc1)c1ccccc1	0.1	-6	1	0	0	0	nt
CCCCN1C(=O)C2Cc3c([nH]c4ccccc34)CN2C1=S (configuration not stated)	-2.7	-4	1	5	1	-1	nt
CC(=O)C(Sc1ncnc2sc3c(c12)CCCC3)C(C)=O	-0.048	-3	-2	6	3	-5	nt
CC(=O)Nc1ccc(-c2csc(Nc3ncccn3)n2)cc1	-0.72	5	4	80*	0	-4	1
Cc1cc(NCCCN2CCOCC2)n2ncc(-c3ccc(Cl)cc3)c2n1	-0.4	1	-1	84*	0	-38	1
Cc1cc(NC(=O)CSc2nnc(-c3ccncc3)n2C)n(-c2ccccc2)n1	0.24	-1	5	1	1	-2	nt
O=C(NC(=S)Nc1cccc(NC(=O)c2ccc(Cl)cc2Cl)c1)c1cccs1	2	1	-1	77*	1	-2	35
Cc1ccnc(NC(=O)C2COc3ccccc3O2)c1 (configuration not stated)	-0.2	-12	16	1	0	7	nt
O=c1c(Cc2ccc(Cl)cc2Cl)c(O)ccn1CCCN1CCOCC1	-0.19	-3	0	0	-1	2	nt
C/C=C(/C(=C/C)c1ccc(O)cc1)c1ccc(O)cc1	-0.46	-3	1	1	0	-2	nt
Clc1ccccc1Nc1nc(-c2cccnc2)cs1	-0.37	-7	-1	68	1	0	nt
COc1ccc(Nc2nnc(-c3ccc(O)cc3)c3ccccc23)cc1C(N)=O	-0.35	3	-2	82*	5	-16	7
COc1ccc(C(=O)Nc2ccc(-c3nnn(CC(=O)NCc4ccco4)n3)cc2)cc1	0.23	-3	-4	77*	0	-1	36
CC(C)(C)c1ccc(NC(=O)Nc2ccc(OCC(=O)N3CCOCC3)cc2)cc1	-0.68	-7	2	80*	0	-5	40
COc1ccc2nc(NC(=O)C3CCN(S(=O)(=O)c4cccs4)CC3)sc2c1	1.8	-13	0	79*	2	-5	31
C(=N\Nc1nc(Nc2ccccc2)nc(Nc2ccccc2)n1)/c1ccncc1	-1	-3	2	5	0	-22	nt
Cc1ccc(CC2SC(N)=NC2=O)cc1 (configuration not stated)	-0.57	-4	3	83*	2	-1	3
CCC(C)(C(=O)NC1CCCC1)N(Cc1cccs1)C(C)=O (configuration not stated)	-0.11	-12	-1	0	6	-2	nt
S=C(Sc1ccc(Cl)cc1)Sc1ccc(Cl)cc1	-5.1*	9	-28	76*	-1	-6	1
CC(C)(C)c1nc(NC(=O)Nc2ccccc2)sc1Br	0.48	0	-1	83*	0	0	3
O=C(c1ccc(F)cc1)n1ccc(-c2cnc(-c3ccccc3)s2)n1	-0.87	-6	6	83*	-4	-30	0
O=C(Nc1ccc(-c2noc(COc3ccccc3Cl)n2)cc1)c1ccco1	-0.072	-5	-3	98*	1	-6	36
SMILES	Dynein cargo inh	S1P4 antagonist	TNF death inh	L929 necroptosis	S1P4 agonist	TbHK1 inh	zVAD death conf
COc1ccc(C(=O)C2CCCN(C(=O)C3=CCCC3)C2)c(C)c1 (configuration not stated)	0.52	-14	0	6	2	-5	nt
Cc1c(CNC(=O)C2CC2)c(-n2cccc2)n(Cc2ccccc2)c1C	-0.53	-9	1	0	0	-1	nt
Nc1nc(C(=O)N2CCOCC2)nn1S(=O)(=O)c1ccc(Cl)cc1	0.89	6	-1	0	-1	1	nt
O=C(Nc1nccs1)c1cccc(N2C(=O)C3C4C=CC(C4)C3C2=O)c1 (configuration not stated)	1.1	-12	11	78*	0	29	17
CCOC(=O)c1sc(NC(=O)C(C)Sc2nnc(N)s2)nc1C (configuration not stated)	0.39	-5	1	78*	5	-5	2
C(=N\Nc1nc2ccccc2[nH]1)/c1ccc2c(c1)OCO2	1.4	11	19	79*	-2	-47	9
Cc1ccc(NC(=S)NNC(=S)Nc2cccc(C(F)(F)F)c2)cc1	-0.9	-13	6	76*	1	-14	5
CCN1C(=O)/C(=C2/Sc3ccccc3N2CC)S/C1=N\c1ncn[nH]1	-0.19	8	-3	82*	-1	-8	5
CCC(CC)C(=O)c1c[nH]c(C(=O)NCc2ccccn2)c1	-0.8	7	2	2	0	-3	nt
O=C(N/N=C/c1ccccc1)c1n[nH]c2c1CCCC2	-0.58	-12	0	83*	2	-4	10
N#C/C(=C\c1ccc(-c2cccc([N+](=O)[O-])c2)o1)c1nnc(N2CCOCC2)n1-c1ccccc1	0.47	2	-10	-1	0	-15	nt
O=C(c1ccc(Cl)c(S(=O)(=O)N2CCCCCC2)c1)N1CCCC1	-0.8	-1	4	0	1	-4	nt
Cn1nc(C(=O)OCc2ccc(Br)cc2F)c2ccccc2c1=O	0.43	-4	-1	1	0	7	nt
Cc1ccc(N=Nc2c(N)[nH]n3c(=O)cc(C)nc23)cc1	-0.68	-19	2	76*	2	-6	0
N=c1nc(N)nc2n1NC(c1ccc(F)cc1)=CS2	-0.43	22	20	81*	1	-3	40
O=C(O)Cn1nnc(-c2cccs2)n1	-0.4	1	-4	0	-3	-4	nt
COc1ccc(N2C3=C(CC4=C2CC(C)(C)CC4=O)C(=O)CC(C)(C)C3)cc1	11	6	2	95*	-1	1	40
Cc1cc(NC(=O)c2ccccc2F)on1	-0.52	-3	1	0	2	-1	nt
Cc1nc2cc(C)c(C)cc2s1	-0.27	-16	0	0	1	-4	nt
Cc1c(Cl)cccc1NC(=O)Nc1cc(C(C)(C)C)nn1C	0.98	15	10	81*	0	-8	31
O=C(N/N=C\c1cccc(Cl)c1)c1ccc(Cn2cccn2)o1	-1.1	2	2	1	0	-6	nt

Screening results deposited in PubChem by several laboratories.
